# In PubChem BioAssay:
# Active and inactive are the calls of the source.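 How the source made its calls, unless noted: active means inhibition at or above 50% relative to wild type and mutant plate controls; inactive means inhibition below 50%.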
# Key:
# [1] = inhibitors of TNFa-induced NFkB p65 translocation, primary screen, imaging, HUVEC, MLSMR starter and 10KST1 sets (AID 438;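 active means inhibition above 20% together with a positive visual image hit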;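 further: compound added about 3h40 before a 20 min TNFalpha stimulation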;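 on inhibition: signal is the nuclear over cytoplasmic p65 intensity ratio per well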); conditions: HUVEC TNFa-induced p65 nuclear translocation; cell count: measured here: nuclei count (cytotoxicity indicator), at 2.08 µM; inhibition: at 2 µM, stronger effect = higher value, 0% TNFa-plus-vehicle, 100% no-TNFa wells
# [2] = endothelial E-selectin expression blockers – imaging, HUVEC, immunofluorescence, MLSMR starter and 10KST1 sets, primary screen (AID 487;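 active means visually confirmed hit in the image check and inhibition above 20%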;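 on inhibition: signal is fraction of cell area covered by stained E-selectin grains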;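 on nuclei count: 100% = median nuclei count of all wells on the same plate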); conditions: HUVEC TNFalpha-induced E-selectin immunofluorescence imaging, at 2 µM; inhibition: stronger effect = higher value; nuclei count: measured here: cell number, toxicity
# [3] = Primary imaging screen for DUSP6 inhibitors that restore phospho-Erk in transfected HeLa cells, chemical complementation (AID 609;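 active means compounds giving at least 50% inhibition in the cell-based MKP-3 phosphatase rescue imaging test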;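 on inhibition: phospho-Erk level distribution per well compared with pooled transfected vehicle control wells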); conditions: HeLa MKP-3 transfected, phospho-Erk imaging KS statistic, at 10 µM, cells stimulated with TPA for 15 min
# [4] = biological target: Dual specificity protein phosphatase 6 (Homo sapiens) (UniProt Q16828); experiment: as above; conditions: HeLa MKP-3 transfected, phospho-Erk imaging KS statistic; at 10 µM; stronger effect = higher value; cells stimulated with TPA for 15 min
# [5] = biological target: Voltage-gated potassium channel subunit beta-2 (Rattus norvegicus) (UniProt P62483); experiment: inhibitors of rat Kvbeta2 reductase activity – biochemical, NADPH fluorescence, primary screen (AID 622;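 active means fluorescence slope higher than the sample average by over 3 SD, cut at about -0.22 in these data, passing the limit was not always enough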;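 further: slope of raw intensity against log time taken from 70 to 1610 s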); conditions: recombinant KvBeta, 4-cyanobenzaldehyde reduction, at 10 µM, stronger effect = higher value
# [6] = biological target: Voltage-gated potassium channel subunit beta-2 (Rattus norvegicus) (UniProt P62483); experiment: enhancers of rat Kvbeta2 NADPH turnover – biochemical, NADPH fluorescence, primary screen (AID 623;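 active means NADPH fluorescence slope more negative than the mean of all samples by about 3 SD, 99.7% confidence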;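 further: fluorescence intensity change per second fitted from 20 to 320 s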); conditions: Recombinant KvBeta, NADPH fluorescence decrease slope, 10 min; at 10 µM; stronger effect = lower value
# [7] = biological target: Alpha-2C adrenergic receptor (Homo sapiens) (UniProt P18825); experiment: compounds altering alpha2C-coupled GIRK flux – cell-based, HEK293 alpha2C/GIRK1/2, thallium flux, primary screen (AID 624;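 active means fluorescence slope after compound addition differing from the mean of all screened samples at 99.7% confidence, in either direction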;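 further: slope of fluorescence ratio to pre-addition baseline per second over 15 to 24 s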); conditions: thallium flux BTC fluorescence, at 10 µM, actives lie on both sides
# [8] = inhibitors of larval lipid processing in zebrafish, primary screen, whole organism, PED6 fluorescence, gall bladder and intestine (AID 686;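 active means a full or partial loss of lipid-probe fluorescence in the fish gall bladder, intestine or both, judged by eye; inactive means no fluorescence loss, or compound toxic to the fish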;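 further: larvae 5 to 7 days old with five fish per well; signal comes from phospholipase A2 cleavage of quenched PED6 carried via bile; overnight exposure to compound and PED6 before scoring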); conditions: Zebrafish larvae PED6 lipid processing, fluorescence scoring; screened at 20 µM (by protocol)
# In short: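 system = live zebrafish larvae aged 5-7 days, whole organism | probe or stimulus = ingested quenched lipid PED6 at 100 nM | doses = 20 µM single dose | timing = overnight exposure | detection = fluorescence microscopy with visual scoring of gall bladder and intestine | read-out = visual per-well fluorescence inhibition score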
# [9] = loss of swimming-algae plug formation – whole organism, Chlamydomonas reinhardtii, WT vs cilia-less mutant, absorbance, 96-well, primary screen (AID 463189); conditions: Chlamydomonas reinhardtii gravitaxis, OD600 absorbance, 2 days; at 10 µM; stronger effect = higher value;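 further: 0% = wild type cc124 cells in DMSO and 100% = ciliumless bld1 mutant cells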
# [10] = measured here: cell density z-score
# [11] = measured here: nuclear c-Myc green intensity z-score
# [12] = measured here: nuclear pErk red intensity z-score, stronger effect = higher value
# Sequence of Dual specificity protein phosphatase 6 (Homo sapiens) (Q16828 whole entry, looked up): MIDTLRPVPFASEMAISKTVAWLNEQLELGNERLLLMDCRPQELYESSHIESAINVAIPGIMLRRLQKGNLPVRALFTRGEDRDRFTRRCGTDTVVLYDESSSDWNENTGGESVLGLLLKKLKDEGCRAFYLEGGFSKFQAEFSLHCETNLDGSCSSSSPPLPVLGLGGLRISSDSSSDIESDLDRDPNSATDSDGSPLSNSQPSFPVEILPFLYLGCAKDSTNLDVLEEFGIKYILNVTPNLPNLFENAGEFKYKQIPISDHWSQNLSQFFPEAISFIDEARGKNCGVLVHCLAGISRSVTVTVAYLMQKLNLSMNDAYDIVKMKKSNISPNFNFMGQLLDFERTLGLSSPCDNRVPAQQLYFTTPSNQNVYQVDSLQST
# Sequence of Alpha-2C adrenergic receptor (Homo sapiens) (P18825 whole entry, looked up): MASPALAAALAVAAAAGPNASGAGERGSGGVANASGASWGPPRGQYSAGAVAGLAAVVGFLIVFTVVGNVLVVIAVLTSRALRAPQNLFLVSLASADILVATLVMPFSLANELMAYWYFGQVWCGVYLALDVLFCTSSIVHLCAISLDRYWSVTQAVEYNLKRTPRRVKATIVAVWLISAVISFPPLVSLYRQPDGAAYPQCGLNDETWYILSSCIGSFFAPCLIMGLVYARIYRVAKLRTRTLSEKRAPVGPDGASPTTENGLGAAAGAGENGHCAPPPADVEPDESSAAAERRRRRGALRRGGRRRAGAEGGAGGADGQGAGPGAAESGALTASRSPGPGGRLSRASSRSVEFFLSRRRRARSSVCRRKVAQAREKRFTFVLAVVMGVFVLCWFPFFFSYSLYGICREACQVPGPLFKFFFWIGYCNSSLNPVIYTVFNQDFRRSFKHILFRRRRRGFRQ
# Sequence of Voltage-gated potassium channel subunit beta-2 (Rattus norvegicus) (P62483 whole entry, looked up): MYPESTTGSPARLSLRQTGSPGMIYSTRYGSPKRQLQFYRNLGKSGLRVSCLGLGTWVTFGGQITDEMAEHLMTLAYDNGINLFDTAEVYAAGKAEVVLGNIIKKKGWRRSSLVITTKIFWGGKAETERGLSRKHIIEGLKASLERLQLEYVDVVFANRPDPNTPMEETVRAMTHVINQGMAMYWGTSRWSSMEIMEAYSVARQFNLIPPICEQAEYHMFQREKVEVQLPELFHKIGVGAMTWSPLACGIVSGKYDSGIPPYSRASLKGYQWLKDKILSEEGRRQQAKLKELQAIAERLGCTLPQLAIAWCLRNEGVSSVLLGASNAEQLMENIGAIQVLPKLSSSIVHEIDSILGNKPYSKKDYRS
Structure (SMILES),cell count [1],inhibition [1],inhibition [2],nuclei count [2],"z-score [3, 10]","z-score [3, 11]","z-score [3, 12]",inhibition [4],fluorescence slope [5],NADPH fluorescence slope [6],slope [7],outcome [8],inhibition [9]
COc1ccccc1Cn1c2nc3ccccc3nc2c2c(=O)n(CC(C)C)cnc21,340,-7.7% (inactive),-28.2% (inactive),148%,0.356,-0.852,-0.477,-8.59% (inactive),-0.425 (inactive),-0.000144 (inactive),0.00898 (inactive),inactive,6.68% (inactive)
N#CC1=C(C=Nc2ccccc2O)CCC1,643,-12.1% (inactive),-13.8% (inactive),163%,-1.7,-0.376,2.01,-8.95% (inactive),-0.416 (inactive),-6.1e-05 (inactive),0.00456 (inactive),inactive,11.8% (inactive)
CCCOc1ccc(N2C(=O)CC(N(Cc3ccc(S(N)(=O)=O)cc3)C(=O)CC)C2=O)cc1 (configuration not stated),441,-4.6% (inactive),-308% (inactive),184%,-0.613,0.516,0.905,-7.28% (inactive),-0.326 (inactive),1.9e-05 (inactive),0.00479 (inactive),inactive,2.36% (inactive)
CCc1nnc(NC(=O)CSc2nc(C)c3c(c2C#N)CCCC3)s1,613,-13.4% (inactive),-129% (inactive),189%,-0.0126,0.0813,-0.0712,-0.674% (inactive),-0.446 (inactive),4.7e-06 (inactive),0.00625 (inactive),inactive,9.29% (inactive)
O=C(c1ccc(=O)oc1)N1CCN(c2ccc(F)cc2)CC1,328,-4.5% (inactive),-1.9% (inactive),95.2%,-0.519,-0.0445,0.228,17.4% (inactive),-0.364 (inactive),-4.3e-05 (inactive),0.00509 (inactive),inactive,31% (inactive)
CCOc1ccc(Cn2c(O)cc(=O)[nH]c2=O)cc1,530,1.9% (inactive),-97.4% (inactive),190%,0.509,0.944,-0.603,14% (inactive),-0.322 (inactive),9.9e-06 (inactive),0.00555 (inactive),inactive,-15% (inactive)
COc1ccc2[nH]c3c(N4CCN(Cc5ccc6c(c5)OCO6)CC4)ncnc3c2c1,428,-0.7% (inactive),-50.8% (inactive),137%,0.867,-0.34,0.0587,0.671% (inactive),-0.302 (inactive),2.3e-06 (inactive),0.00419 (inactive),inactive,141% (active)
C=CCOC(=O)C1=C(C)NC(SCC(=O)N(CC)CC)=C(C#N)C1c1ccccc1 (configuration not stated),348,-0.8% (inactive),-27.9% (inactive),140%,1.19,0.414,-0.822,-0.584% (inactive),-0.405 (inactive),-1.3e-05 (inactive),0.00552 (inactive),inactive,4.36% (inactive)
COc1ccccc1N(O)C1CC(=O)N(c2ccc(Br)cc2)C1=O (configuration not stated),351,4% (inactive),46% (inactive),74.7%,-0.0216,1.1,0.319,-2.59% (inactive),-0.415 (inactive),-4.4e-05 (inactive),0.00547 (inactive),inactive,37.8% (inactive)
CC1(C)Cc2c(sc3nc4n(c(=O)c23)CCC4)CO1,700,-9.4% (inactive),43.7% (inactive),159%,-1.3,1.46,1.2,2.71% (inactive),-0.377 (inactive),-6e-05 (inactive),0.00549 (inactive),inactive,-8.7% (inactive)
CC(=O)Oc1ccccc1C1OCCN1C(C)=O (configuration not stated),619,-6.5% (inactive),-38.8% (inactive),170%,-0.208,-0.565,1.43,-2.69% (inactive),-0.375 (inactive),-2.3e-05 (inactive),0.00518 (inactive),inactive,-5.26% (inactive)
COc1ccc2c(c1OC)C(=O)N1c3ccccc3SC21 (configuration not stated),540,-6% (inactive),-54.8% (inactive),205%,-1.05,0.152,0.534,2.46% (inactive),-0.361 (inactive),1.2e-05 (inactive),0.00516 (inactive),inactive,20.5% (inactive)
COc1ccc(-c2c3c([nH]c(=S)c2C#N)CCC3)cc1,527,-5.1% (inactive),-113% (inactive),192%,-0.0351,1.87,0.16,2.46% (inactive),-0.314 (inactive),-4.4e-06 (inactive),0.00379 (inactive),inactive,-1.44% (inactive)
CC1(C(=O)O)CCC(C(=O)NC2CCCCCC2)C1(C)C (configuration not stated),542,-9.8% (inactive),-131% (inactive),196%,1.72,-0.55,-1.37,28.6% (inactive),-0.513 (inactive),-0.000107 (inactive),0.00621 (inactive),inactive,28.8% (inactive)
